Results: ChEMBL document CHEMBL4823291, “Discovery of 5,6,7,8-tetrahydropyrido[3,4-d]pyrimidine derivatives as novel selective Axl inhibitors” (Bioorg Med Chem Lett, 2021)

Columns and labels:
BaF3 = assay: Ratio of IC50 for Mer in mouse BaF3 cells to IC50 for Axl in mouse BaF3 cells; type: cell-based
[1] = Tmax in CAnN.Cg-Foxnlnu/CrlCrlj mouse plasma at 100 mg/kg, po single dose measured up to 24 hrs by liquid chromatography tandem mass spectrometry; type: ADME, organism-based
[2] = Tmax in CAnN.Cg-Foxnlnu/CrlCrlj mouse plasma at 50 mg/kg, po single dose measured up to 24 hrs by liquid chromatography tandem mass spectrometry; type: ADME, organism-based
CYP2C8 = target: T1, CYP2C8 (Homo sapiens, UniProt P10632); assay: Time dependent inhibition of CYP2C8 in human liver microsomes assessed as enzyme remaining activity using cocktail of probe CYP as substrate at 50 uM; type: ADME; conditions: probe cocktail of CYP probe substrates, read-out: Activity
T1 sequence (P10632 whole entry): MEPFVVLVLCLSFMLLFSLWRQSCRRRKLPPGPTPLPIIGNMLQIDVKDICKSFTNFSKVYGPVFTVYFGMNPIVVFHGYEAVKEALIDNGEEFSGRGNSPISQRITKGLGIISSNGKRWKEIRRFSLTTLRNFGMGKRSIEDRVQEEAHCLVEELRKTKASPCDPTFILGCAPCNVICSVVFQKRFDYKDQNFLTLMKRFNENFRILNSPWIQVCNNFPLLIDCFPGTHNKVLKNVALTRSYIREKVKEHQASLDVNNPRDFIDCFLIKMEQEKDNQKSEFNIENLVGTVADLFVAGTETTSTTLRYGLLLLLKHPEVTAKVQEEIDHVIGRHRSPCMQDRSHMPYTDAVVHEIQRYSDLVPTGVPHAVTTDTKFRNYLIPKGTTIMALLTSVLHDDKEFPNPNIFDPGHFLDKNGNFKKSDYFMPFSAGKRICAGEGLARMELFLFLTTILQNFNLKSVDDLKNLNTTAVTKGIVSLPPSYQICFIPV
Summary of the method: (§1)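 Time-dependent CYP inhibition in human liver microsomes, with test compound at 50 µM and a cocktail of probe CYP substrates.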

CYP2C19 = CYP2C19 (Homo sapiens, UniProt P33261); assay: Time dependent inhibition of CYP2C19 in human liver microsomes assessed as enzyme remaining activity using cocktail of probe CYP as substrate at 50 uM; type: ADME; conditions: probe cocktail of CYP probe substrates, read-out: Activity; summary of the method: as §1
[3] = target: T2, Tyrosine-protein kinase Mer (Mus musculus, UniProt Q60805); assay: Inhibition of Mer in mouse BaF3 cells; type: cell-based
T2 sequence (Q60805 whole entry): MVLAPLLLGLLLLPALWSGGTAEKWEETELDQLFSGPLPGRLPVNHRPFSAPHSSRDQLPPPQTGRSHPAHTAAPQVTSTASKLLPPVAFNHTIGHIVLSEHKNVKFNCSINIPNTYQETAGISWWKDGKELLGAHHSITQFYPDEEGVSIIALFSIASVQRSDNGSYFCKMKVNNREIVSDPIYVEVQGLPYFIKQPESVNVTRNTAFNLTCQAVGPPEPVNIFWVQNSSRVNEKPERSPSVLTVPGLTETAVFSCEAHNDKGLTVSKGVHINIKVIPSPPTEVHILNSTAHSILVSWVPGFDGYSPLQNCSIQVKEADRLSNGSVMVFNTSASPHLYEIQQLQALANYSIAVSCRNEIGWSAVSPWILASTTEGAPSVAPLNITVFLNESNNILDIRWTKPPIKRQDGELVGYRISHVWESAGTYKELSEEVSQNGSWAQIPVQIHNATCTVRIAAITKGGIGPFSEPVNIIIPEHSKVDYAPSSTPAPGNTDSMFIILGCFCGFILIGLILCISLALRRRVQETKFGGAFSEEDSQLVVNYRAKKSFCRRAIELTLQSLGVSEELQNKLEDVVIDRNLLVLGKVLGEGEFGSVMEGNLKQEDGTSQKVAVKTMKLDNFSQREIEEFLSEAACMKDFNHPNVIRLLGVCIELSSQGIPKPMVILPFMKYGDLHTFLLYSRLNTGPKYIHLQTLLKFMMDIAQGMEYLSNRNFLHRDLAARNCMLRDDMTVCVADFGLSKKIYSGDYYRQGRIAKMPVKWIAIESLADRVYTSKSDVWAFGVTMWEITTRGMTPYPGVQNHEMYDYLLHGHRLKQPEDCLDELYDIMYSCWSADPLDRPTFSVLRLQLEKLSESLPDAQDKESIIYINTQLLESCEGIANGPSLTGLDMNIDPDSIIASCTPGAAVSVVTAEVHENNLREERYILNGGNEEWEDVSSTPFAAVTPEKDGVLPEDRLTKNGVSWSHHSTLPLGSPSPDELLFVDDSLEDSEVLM

[4] = Metabolic stability in human liver microsomes assessed as residual ratio at 0.1 uM for 30 mins; type: ADME, Microsome; conditions: read-out: Stabilty
Summary of the method: (§2)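 Compound incubated at 0.1 µM for 30 min with human or mouse liver microsomes. Residual ratio of parent determined afterwards.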

[5] = AUC (0 to 24 hrs) in CAnN.Cg-Foxnlnu/CrlCrlj mouse plasma at 100 mg/kg, po single dose measured up to 24 hrs by liquid chromatography tandem mass spectrometry; type: ADME, organism-based; parameters: route oral, dose 100 mg/kg, time <=24
[6] = Metabolic stability in mouse liver microsomes assessed as residual ratio at 0.1 uM for 30 mins; type: ADME, Microsome; conditions: read-out: Stabilty; summary of the method: as §2

CYP2C19, sequence (P33261 whole entry): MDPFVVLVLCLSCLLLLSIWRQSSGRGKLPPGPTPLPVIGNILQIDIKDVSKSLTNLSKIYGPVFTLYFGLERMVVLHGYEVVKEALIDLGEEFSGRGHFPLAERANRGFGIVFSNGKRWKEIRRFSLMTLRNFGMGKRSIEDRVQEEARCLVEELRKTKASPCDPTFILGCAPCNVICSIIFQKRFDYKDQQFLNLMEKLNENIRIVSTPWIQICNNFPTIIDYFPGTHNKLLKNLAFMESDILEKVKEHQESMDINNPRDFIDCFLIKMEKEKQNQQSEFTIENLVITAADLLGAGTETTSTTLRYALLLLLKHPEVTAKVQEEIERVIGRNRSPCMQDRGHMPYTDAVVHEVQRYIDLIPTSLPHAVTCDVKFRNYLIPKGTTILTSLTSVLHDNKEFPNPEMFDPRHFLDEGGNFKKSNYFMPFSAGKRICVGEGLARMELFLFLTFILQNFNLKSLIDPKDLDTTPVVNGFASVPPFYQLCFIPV

Tmax [1]: 1 h
Tmax [2]: 1 h
activity at 50 µM (CYP2C8): 84%
activity at 50 µM (CYP2C19): 89%
IC50 [3]: 180 nM
remaining at 0.5 h, 0.1 µM [4]: 99%
AUC(0-t) [5]: 110 µg·h/mL
remaining at 0.5 h, 0.1 µM [6]: 66.3%
SMILES: Cc1ccc(-n2c(=O)c(C(=O)Nc3ccc(Oc4ncnc5c4CCN(CC4CCN(C)CC4)C5)c(F)c3)cn(C3CCCC3)c2=O)nc1
Ratio IC50 (BaF3): 6.4
